Data reported in ChEMBL document CHEMBL3994628, “Coumarin derivatives as potential antitumor agents: Growth inhibition, apoptosis induction and multidrug resistance reverting activity” (Eur J Med Chem, 2017).
Activity calls are given as the source filed them. The calls are words filed in the database; no cut-off is given here.

Columns and labels:
Homo sapiens [1] = species on record: Homo sapiens; test: Inhibition of P-gp in human LoVo/DX cells assessed as reduction in Rhodamine123 efflux at 2.5 uM preincubated for 15 mins followed by Rhodamine123 addition measured after 1 hr by flow cytometry; type: cell-based
How it was run: (§1)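 LoVo/Dx cells at 3x10^5 cells/mL in serum-free, phenol red-free medium were preincubated at room temperature for 15 min at 2.5 or 10 µM. Rhodamine 123 was then added at 2 µM for 1 h at 37 °C in the dark. After a PBS wash, fluorescence was read by flow cytometry at 488 nm excitation and 530 nm emission. Mean control fluorescence was subtracted. Verapamil served as positive control. Data are mean ± SD of ≥3 experiments.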

Homo sapiens [2] = species on record: Homo sapiens; test: Substrate activity at P-gp in human LoVo/DX cells assessed as ATP consumption at 10 uM after 2 hrs by ATPlite assay; type: cell-based
[3] = Growth inhibition of human LoVo/DX cells after 24 hrs by MTT assay; type: functional, cell-based
How it was run: (§2)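 Cells were plated at 2x10^4 cells/cm2 and grown in RPMI 1640 with 10% FBS and 2 mM glutamine at 37 °C. They were exposed for 24 h to 0.01-100 µM, diluted from a 10 mmol/L DMSO stock, in triplicate. MTT was then added at 0.2 mg/mL in PBS for 4 h and the formazan dissolved in DMSO. A540 was read and IC50 taken from the dose-response curve, mean ± SD. The ratio compares the IC50s of the two lines.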

Homo sapiens [4] = species on record: Homo sapiens; test: Inhibition of P-gp in human LoVo/DX cells assessed as reduction in Rhodamine123 efflux at 2.5 to 10 uM preincubated for 15 mins followed by Rhodamine123 addition measured after 1 hr by flow cytometry relative to verapamil; type: cell-based; how it was run: as §1
LoVo [5] = test: Growth inhibition of human LoVo cells after 24 hrs by MTT assay; type: functional, cell-based; how it was run: as §2
Homo sapiens [6] = species on record: Homo sapiens; test: Inhibition of P-gp in human LoVo/DX cells assessed as reduction in Rhodamine123 efflux at 10 uM preincubated for 15 mins followed by Rhodamine123 addition measured after 1 hr by flow cytometry; type: cell-based; how it was run: as §1
LoVo [7] = test: Cytostatic activity against human LoVo cells by phase contrast microscopic method; type: functional, cell-based
How it was run: (§3)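 LoVo or LoVo/Dx cells were plated at 2x10^4 cells/cm2 in RPMI 1640 with 10% FBS and exposed for 24 h. Phase contrast microscopy was used to judge growth delay without cell death (cytostatic) or cell death, shown as floating cells (cytotoxic).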

LoVo/DX [8] = test: Cell cycle arrest in human LoVo/DX cells assessed as accumulation at G0/G1 phase after 24 hrs by propidium iodide staining based flow cytometry; type: functional
LoVo [9] = test: Cell cycle arrest in human LoVo cells assessed as accumulation at G0/G1 phase after 24 hrs by propidium iodide staining based flow cytometry; type: functional
LoVo [10] = test: Induction of apoptosis in human LoVo cells assessed as caspase-activation using DEVD as substrate at cytotoxic concentration after 24 hrs by fluorimetric assay relative to control; type: functional
How it was run: (§4)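 After 24 h exposure at cytotoxic concentration, DEVD-hydrolysing caspase activity was measured fluorimetrically in cell extracts. Values are given as percentage increase over untreated control, set at 100%. Data are mean ± SD of at least three independent experiments.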

LoVo [11] = test: Cytotoxic activity against human LoVo cells after 24 hrs by phase contrast microscopic method; type: functional, cell-based; how it was run: as §3
LoVo/DX [12] = test: Induction of apoptosis in human LoVo/DX cells assessed as caspase-activation using DEVD as substrate at cytotoxic concentration after 24 hrs by fluorimetric assay; type: functional, cell-based; how it was run: as §4
LoVo/DX [13] = test: Cytostatic activity against human LoVo/DX cells by phase contrast microscopic method; type: functional, cell-based; how it was run: as §3
LoVo/DX [14] = test: Cytotoxic activity against human LoVo/DX cells after 24 hrs by phase contrast microscopic method; type: functional, cell-based; how it was run: as §3
[15] = Selectivity ratio of IC50 for human LoVo/DX cells to IC50 for human LoVo cells; type: functional; how it was run: as §2
LoVo [16] = test: Cell cycle arrest in human LoVo cells assessed as accumulation at G2/M phase after 24 hrs by propidium iodide staining based flow cytometry; type: functional
LoVo/DX [17] = test: Cell cycle arrest in human LoVo/DX cells assessed as accumulation at S phase after 24 hrs by propidium iodide staining based flow cytometry; type: functional
LoVo [18] = test: Cell cycle arrest in human LoVo cells assessed as accumulation at G2/M phase at 3.5 to 7 uM after 24 hrs by propidium iodide staining based flow cytometry; type: functional
LoVo/DX [19] = test: Cell cycle arrest in human LoVo/DX cells assessed as accumulation at G0/G1 phase at 1.8 uM after 24 hrs by propidium iodide staining based flow cytometry; type: functional
[20] = Selectivity ratio of IC50 for human LoVo cells to IC50 for human LoVo/DX cells; type: functional; how it was run: as §2
LoVo/DX [21] = test: Cell cycle arrest in human LoVo/DX cells assessed as accumulation at G2/M phase at 3.6 uM after 24 hrs by propidium iodide staining based flow cytometry; type: functional
[22] = Induction of apoptosis in human LoVo/DX cells assessed as caspase-activation using DEVD as substrate at cytotoxic concentration after 24 hrs by fluorimetric assay relative to sensitive LoVo cells; type: functional

**Q.** With COc1ccc(CCN(C)CC#C/C(C)=C/COc2ccc3ccc(=O)oc3c2)cc1OC as the molecule, how does the “P-gp inhibition (active/not active)” value (Homo sapiens [1]) read?
**A.** Active

**Q.** And the Activity (Homo sapiens [2])?
**A.** inactive

**Q.** And the IC50 [3]?
**A.** 15.4 µM

**Q.** And the fold change (FC) (Homo sapiens [4])?
**A.** 10

**Q.** And the IC50 (LoVo [5])?
**A.** 40 µM

**Q.** And the “P-gp inhibition (active/not active)” value (Homo sapiens [6])?
**A.** Active

**Q.** Which results are given for C/C(C#CCN1CCN(Cc2ccccc2)CC1)=C\COc1ccc2ccc(=O)oc2c1?
**A.** P-gp inhibition (active/not active) (Homo sapiens [1]): Active; IC50 [3]: 19.6 µM; IC50 (LoVo [5]): 67.6 µM

**Q.** For COc1cc2c(cc1OC)CN(CC#C/C(C)=C/COc1ccc3ccc(=O)oc3c1)CC2, which Activity (LoVo [7]) is on record?
**A.** Active

**Q.** What about the Activity (LoVo/DX [8]) of the same molecule?
**A.** Dose-dependent effect

**Q.** What about the “P-gp inhibition (active/not active)” value (Homo sapiens [1]) of the same molecule?
**A.** Active

**Q.** And the Activity (LoVo [9])?
**A.** Dose-dependent effect

**Q.** What about the Activity (Homo sapiens [2]) of the same molecule?
**A.** inactive

**Q.** What about the IC50 [3] of the same molecule?
**A.** 10.6 µM

**Q.** What about the IC50 (LoVo [5]) of the same molecule?
**A.** 10.7 µM

**Q.** What about the Activity (LoVo [10]) of the same molecule?
**A.** 39%

**Q.** What about the Activity (LoVo [11]) of the same molecule?
**A.** Active

**Q.** And the “P-gp inhibition (active/not active)” value (Homo sapiens [6])?
**A.** Active

**Q.** What about the Activity (LoVo/DX [12]) of the same molecule?
**A.** Active

**Q.** What about the Activity (LoVo/DX [13]) of the same molecule?
**A.** Active

**Q.** And the Activity (LoVo/DX [14])?
**A.** Active

**Q.** For COc1ccc(CCN(C)CCCC(C#N)(c2ccc(OC)c(OC)c2)C(C)C)cc1OC (stereo not given), which Activity (Homo sapiens [2]) is on record?
**A.** Active

**Q.** With C/C(C#CCN1CCN(c2ccccc2)CC1)=C\COc1ccc2ccc(=O)oc2c1 as the molecule, how does the “P-gp inhibition (active/not active)” value (Homo sapiens [1]) read?
**A.** Active

**Q.** And the IC50 [3]?
**A.** 12 µM

**Q.** And the IC50 (LoVo [5])?
**A.** 41 µM

**Q.** For CC(C)=CCOc1ccc2ccc(=O)oc2c1 [7-PRENYLOXYCOUMARIN], which “P-gp inhibition (active/not active)” value (Homo sapiens [1]) is on record?
**A.** Active

**Q.** And the IC50 [3]?
**A.** 50.3 µM

**Q.** And the IC50 (LoVo [5])?
**A.** 30 µM

**Q.** Which “P-gp inhibition (active/not active)” value (Homo sapiens [1]) does the source give for C/C(C#CCN1CCCCC1)=C\COc1ccc2ccc(=O)oc2c1 here?
**A.** Active

**Q.** What about the IC50 [3] of the same molecule?
**A.** 33 µM

**Q.** What about the IC50 (LoVo [5]) of the same molecule?
**A.** 62 µM

**Q.** Which “P-gp inhibition (active/not active)” value (Homo sapiens [1]) does the source give for C#C/C(C)=C/COc1ccc2ccc(=O)oc2c1 here?
**A.** inactive

**Q.** And the IC50 [3]?
**A.** 71.5 µM

**Q.** And the IC50 (LoVo [5])?
**A.** 48 µM

**Q.** For C/C(C#CCN1CCC(n2c(=O)[nH]c3ccccc32)CC1)=C\COc1ccc2ccc(=O)oc2c1, which Activity (LoVo [7]) is on record?
**A.** Active

**Q.** What about the “P-gp inhibition (active/not active)” value (Homo sapiens [1]) of the same molecule?
**A.** Active

**Q.** And the Activity (LoVo [9])?
**A.** Dose-dependent effect

**Q.** What about the “Ratio IC50” value [15] of the same molecule?
**A.** 2

**Q.** And the Activity (Homo sapiens [2])?
**A.** Active

**Q.** What about the IC50 [3] of the same molecule?
**A.** 5 µM

**Q.** What about the IC50 (LoVo [5]) of the same molecule?
**A.** 2.5 µM

**Q.** What about the Activity (LoVo [16]) of the same molecule?
**A.** Dose-dependent effect

**Q.** And the Activity (LoVo [10])?
**A.** 19%

**Q.** And the Activity (LoVo [11])?
**A.** Active

**Q.** And the “P-gp inhibition (active/not active)” value (Homo sapiens [6])?
**A.** Active

**Q.** And the Activity (LoVo/DX [12])?
**A.** Active

**Q.** And the Activity (LoVo/DX [13])?
**A.** Active

**Q.** And the Activity (LoVo/DX [17])?
**A.** Dose-dependent effect

**Q.** And the Activity (LoVo/DX [14])?
**A.** Active

**Q.** With C/C(C#CCN1CCN(C(c2ccc(F)cc2)c2ccc(F)cc2)CC1)=C\COc1ccc2ccc(=O)oc2c1 as the molecule, how does the “P-gp inhibition (active/not active)” value (Homo sapiens [1]) read?
**A.** Active

**Q.** What about the Activity (Homo sapiens [2]) of the same molecule?
**A.** Active

**Q.** And the IC50 [3]?
**A.** 60 µM

**Q.** What about the IC50 (LoVo [5]) of the same molecule?
**A.** 47 µM

**Q.** And the “P-gp inhibition (active/not active)” value (Homo sapiens [6])?
**A.** Active

**Q.** What does the source list for C/C(C#CCN1CCN(C2c3ccccc3-c3ccccc32)CC1)=C\COc1ccc2ccc(=O)oc2c1?
**A.** Activity (LoVo [7]): Active; Activity (LoVo [18]): Active; P-gp inhibition (active/not active) (Homo sapiens [1]): Active; Activity (LoVo/DX [19]): Active; Ratio IC50 [20]: 2; Activity (Homo sapiens [2]): Active; Activity (LoVo/DX [21]): Active; IC50 [3]: 1.8 µM; fold change (FC) [22]: 3; IC50 (LoVo [5]): 3.5 µM; Activity (LoVo [10]): 72%; Activity (LoVo [11]): Active; P-gp inhibition (active/not active) (Homo sapiens [6]): inactive; Activity (LoVo/DX [13]): Active; Activity (LoVo/DX [14]): Active
